Most compounds without a hit are left out; they make up all but 3.5% or so of the library.
MrgX1 allo act – human MrgX1 positive allosteric modulation, primary screen; Q96LB2; MrgX1-HEK293, Fluo-4 calcium flux, FDSS; hits give high values; B-score at 10 µM; 310,000 tested, 0.63% active; AID 588675;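 active = plate-corrected calcium response at least 3 library SD above typical, normal starting fluorescence, not activating the receptor alone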;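 note: compound read alongside a low EC10 to EC30 dose of BAM8-22 agonist; peak minus trough fluorescence over baseline measured at the second addition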
Target sequence (Q96LB2 whole entry, looked up): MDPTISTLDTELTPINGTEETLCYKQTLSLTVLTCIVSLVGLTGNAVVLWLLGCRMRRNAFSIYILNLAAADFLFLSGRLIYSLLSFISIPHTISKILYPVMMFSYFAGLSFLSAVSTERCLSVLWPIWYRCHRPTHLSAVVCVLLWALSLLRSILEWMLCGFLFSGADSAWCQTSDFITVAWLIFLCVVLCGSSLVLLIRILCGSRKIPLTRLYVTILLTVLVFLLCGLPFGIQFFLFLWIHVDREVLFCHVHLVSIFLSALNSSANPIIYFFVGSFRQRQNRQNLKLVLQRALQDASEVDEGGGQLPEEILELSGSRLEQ
MrgX1 antag – blocks BAM8-22 activation of human MrgX1 receptor | Q96LB2 | MRGX1-HEK293 calcium flux, Fluo-4, BAM8-22 antagonism; hits give low values | B-score at 10 µM | 310,000 tested, 1.3% active;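 active = calcium-response B-score plate-corrected more than 3 library SD below zero, starting fluorescence within 5 deviations, no agonist response on first addition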;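 note: peak minus trough fluorescence over baseline after final BAM8-22 challenge near maximal dose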
MrgX1 ag – activates human MrgX1 receptor signaling | Q96LB2 | MrgX1-HEK293 cells, Fluo-4 calcium fluorescence, agonist mode; hits give high values | B-score at 10 µM | 310,000 tested, 0.44% active;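 active = calcium response B-score plate-corrected fluorescence ratio at least 3 library SD, with starting fluorescence B-score inside 5 SD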
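Material – MrgX1-expressing HEK293 cells · Input – 15,000 cells seeded per well · Dosing – compound as first of three additions · Times – overnight seeding, then 1 h dark dye loading · Measured by – kinetic Fluo-4 NW fluorescence of intracellular calcium · Read-out – B-scored fluorescence response ratio · Benchmarks – positive and negative control wells on each plate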
RGS4 inh – inhibitors of human RGS4; HEK293 M3R/RGS4 inducible, Fluo-4 calcium flux; hits give high values; triggered by carbachol at its EC20; B-score at 10 µM; 310,000 tested, 0.45% active; P49798;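 active = B-score, a plate-corrected calcium signal, over three deviations above library mean, with baseline fluorescence within five deviations of library mean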;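 note: RGS4 expression induced by doxycycline in cells with stable M3 receptor; B-score is computed from the integrated fluorescence ratio over baseline after carbachol; higher B-score means a larger calcium signal and so more RGS4 inhibition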
Target sequence (P49798 whole entry, looked up): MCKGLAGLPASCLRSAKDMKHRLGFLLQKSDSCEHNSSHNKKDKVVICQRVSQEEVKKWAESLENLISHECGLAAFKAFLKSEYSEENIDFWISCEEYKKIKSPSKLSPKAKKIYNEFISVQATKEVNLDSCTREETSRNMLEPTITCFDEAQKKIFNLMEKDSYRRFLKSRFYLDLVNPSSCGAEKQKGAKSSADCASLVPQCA
RGS4 pot – RGS4 potentiation or activation. HEK293 M3R/inducible RGS4, carbachol calcium flux Fluo4; hits give low values. B-score at 10 µM. 310,000 tested, 0.92% active. AID 463111;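 active = B-score of the integrated calcium signal more than 4 SD below the library mean, with starting fluorescence not abnormally high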;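 note: negative B-score means reduced calcium response which marks RGS4 activation or potentiation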
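test system = HEK293 cells with stable M3R and inducible RGS4 | schedule = recording 10 s baseline at 1 Hz, 100 s post-agonist | technique = Fluo4-AM (2 µM) calcium-flux fluorescence, kinetic read | measure = Agonist-evoked peak-minus-minimum fluorescence over baseline, integrated ratio, B score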
MrgX1 ant reconf – reconfirmed antagonist of human MrgX1 receptor signaling; MrgX1-HEK293, BAM8-22 calcium flux, Fluo-4; hits give low values; 2,300 tested, 19% active; shares compounds with MrgX1 antag; AID 602420; remaining BAM8-22 calcium response % of control (hits give low values), % at 10 µM;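 active = remaining agonist calcium response no higher than 100% minus 3 SD of agonist-only control wells, with starting fluorescence near control levels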;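 note: agonist BAM8-22 given at a near maximal EC90 to ECmax level; peak minus minimum fluorescence divided by baseline after agonist addition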
HEK293 Ca flux – MrgX1 antagonist counter-screen hit in parental HEK293 cells; shares compounds with MrgX1 antag; Fluo-4 calcium fluorescence, FDSS; fluorescence ratio F(max-min)/F0 at 10 µM; 4,000 tested, 2% active; AID 624111;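 active = duplicate-averaged calcium fluorescence ratio at least three times the standard deviation of buffer wells, a nonspecific response in parental cells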
HEK293 Ca counter – counter-screen for MrgX1 allosteric activators: effect in parental HEK293 cells | shares compounds with MrgX1 antag | parental HEK293 calcium flux, Fluo-4 fluorescence ratio; hits give high values | fluorescence ratio F(max-min)/F0 at 10 µM | 4,000 tested, 0.4% active | AID 624114;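 active = calcium fluorescence ratio, averaged over duplicates, at least 3 SD of the buffer-well ratio, meaning a nonspecific response in receptor-free cells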;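 note: untransfected parental HEK293 lacking MrgX1 used as counterscreen for MrgX1 allosteric activators; fluorescence change taken during the second addition on a kinetic imager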
HEK293 Ca cntr2 – counter-screen for MrgX1 activators: effect in parental HEK293 cells. AID 624115. Fluo-4 calcium fluorescence (FDSS); hits give high values. fluorescence ratio F(max-min)/F0 at 10 µM. shares compounds with MrgX1 antag. 4,000 tested, 8.7% active;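 active = calcium fluorescence ratio at least three times the spread of buffer wells, meaning a non-specific response in parental cells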
Starred values were filed as active, the others as inactive; i = inactive; . = no result shown.

SMILES	MrgX1 allo act	MrgX1 antag	MrgX1 ag	RGS4 inh	RGS4 pot	MrgX1 ant reconf	HEK293 Ca flux	HEK293 Ca counter	HEK293 Ca cntr2
Cc1ccc(C)c(N2CCN(c3ccncc3N)CC2)c1	i	i	i	i	i	.	.	.	.
CN(CCCOc1ccccc1Br)Cc1ccccc1	i	-6*	i	i	i	i	i	i	i
Cc1ccc(Cl)cc1NC(=O)[C@@H]1CCC(=O)N1C1OC(=O)c2ccccc21 (some centres not stated)	i	-9.9*	i	i	i	84%*	i	i	i
CC(C)N(Cc1ccccc1)C(=O)C1CCN(c2ncnc3c2nc2n3CCCCC2)CC1	i	-4.8*	i	i	i	i	i	i	57*
COc1ccc(CCC(=O)Nc2ccc(Cl)c(S(=O)(=O)N3CCCC3)c2)cc1	i	-5.9*	i	i	i	78%*	i	i	i
NC(=O)c1ccccc1NC(=O)CCN1C(=O)c2ccccc2C1=O	i	-6.9*	i	i	i	85%*	i	i	i
O=C(Nc1cccnc1)c1cc(-c2ccc(Cl)cc2Cl)on1	i	i	i	i	i	.	.	.	.
CC(=O)N1CCN(Cc2nc3cc(NC(=O)c4cccs4)ccc3n2C)CC1	i	i	i	i	i	.	.	.	.
CCn1c(C(C)NS(=O)(=O)c2ccc(Cl)cc2)n[nH]c1=S (configuration not stated)	i	-6.5*	i	i	i	i	i	i	i
O=C(Nc1cccc(Br)c1)c1ccc(Cl)c(S(=O)(=O)N2CCOCC2)c1	i	-4.7*	i	i	i	80%*	i	i	i
COc1ccc(CN2[C@@H](CC(C)=O)c3ccc(/C=C/C(C)=O)cc3S2(=O)=O)cc1	i	i	i	i	i	.	.	.	.
CC(=O)Nc1cccc(NC(=O)c2csc(C)c2)c1	i	i	i	i	i	.	.	.	.
CC(=O)Nc1ccc(NC(=O)C(C)OC(=O)CN(C)S(=O)(=O)c2ccc(Cl)cc2)cc1 (configuration not stated)	i	-6.1*	i	i	i	i	i	i	i
COc1cc2c(cc1OC)N1C(=O)CC(OCC(=O)O)C3C4CC5(CCN5C(=O)C4=O)C2C31 (configuration not stated)	i	-6*	i	i	i	i	i	i	i
O=S(=O)(Nc1nnc(C(F)(F)F)s1)c1ccc(Cl)cc1	i	i	i	i	i	.	.	.	.
CCCCN1C[C@H](O)[C@@H](O)[C@H](O)[C@H]1CO	i	i	i	i	i	.	.	.	.
CN(C)C(=O)COc1ccc2c3c(c(=O)oc2c1)CCCC3	i	i	i	i	i	.	.	.	.
CCC(C)(C(=O)NC1CCCC1)N(C(=O)c1ccccn1)c1ccccc1 (configuration not stated)	i	-8*	i	i	i	i	i	i	i
Cc1cc(O)c(-c2cc(C(=O)Nc3ccc(S(=O)(=O)N4CCOCC4)cc3)[nH]n2)cc1C	i	i	i	i	i	.	.	.	.
CCOC(=O)c1ccc2c(c1)nc(COc1ccc3ccccc3c1)n2CC	i	-5.2*	i	i	-7.3*	i	i	i	i
O=C(Nc1cccc(-c2cn3c(n2)SCC3)c1)c1ccc2ccccc2n1	i	i	i	i	i	.	.	.	.
CCN(C(=O)COC(=O)c1cc([N+](=O)[O-])ccc1N1CCOCC1)C1CCCCC1	i	i	i	i	i	.	.	.	.
Cc1nc2ccc(NC(=O)COc3ccccc3F)cc2s1	i	-5.8*	i	i	i	80%*	i	i	i
Cc1ccc(C(=O)NCc2ccco2)cc1S(=O)(=O)N1CCCCC1	i	-6.7*	i	i	i	i	i	i	i
COc1cc2cc(CN(CCO)S(=O)(=O)c3ccccc3Cl)c(=O)[nH]c2cc1OC	i	-7.7*	i	i	i	i	i	i	i
SMILES	MrgX1 allo act	MrgX1 antag	MrgX1 ag	RGS4 inh	RGS4 pot	MrgX1 ant reconf	HEK293 Ca flux	HEK293 Ca counter	HEK293 Ca cntr2
CCOc1cc(C(=O)Nc2ccc(S(=O)(=O)NC3=NCCCCC3)cc2)cc(Br)c1OC	i	i	i	i	i	.	.	.	.
CCn1c(SCC(=O)N2c3ccccc3CCc3ccccc32)nc2c1c(=O)n(C)c(=O)n2C	i	i	i	i	i	.	.	.	.
Fc1ccc(-n2nnc(-c3cccnc3)n2)cc1	i	i	i	i	i	.	.	.	.
Cc1ccc(C(CNS(=O)(=O)c2ccccc2)N2CCN(C)CC2)cc1 (configuration not stated)	i	-8.1*	i	i	i	i	i	i	i
CCOc1ccc(S(=O)(=O)Nc2cc(Cl)ccc2O)cc1	i	-4.6*	i	i	i	85%*	i	i	i
Cc1cccc(NC(=O)c2ccc(CN3CCN(Cc4ccccc4)CC3)cc2)c1	i	-7.9*	i	i	i	i	i	i	i
OC(CN1CCOCC1)Cn1c2ccccc2c2ccccc21 (configuration not stated)	i	i	i	i	i	.	.	.	.
Cc1nonc1C(=O)N1CCCC(Nc2ccc(C(C)C)cc2)C1 (configuration not stated)	i	i	i	i	i	.	.	.	.
COc1ccc(C(=O)Nc2cc3c4c(c2)CC(=O)N4CCC3)cc1	i	i	i	i	i	.	.	.	.
O=C(CSc1nc2ccccc2c(=O)n1-c1ccccc1)c1c[nH]c2ccccc12	i	-6*	i	i	i	i	i	i	i
CCOC(=O)CSCc1csc(CC(=O)Nc2ccccc2C)n1	i	i	i	i	i	.	.	.	.
CC1=C(C)CC(C(=O)Nc2ccc3c(c2)OCO3)C(C(=O)O)C1 (configuration not stated)	i	i	i	i	i	.	.	.	.
O=C(Cc1cccs1)Nc1cccc(-c2nnc(-c3ccco3)o2)c1	i	-7.4*	i	i	i	i	i	i	i
O=C(NN1C(=O)C2C3C=CC(C3)C2C1=O)c1ccncc1 (configuration not stated)	i	i	i	i	i	.	.	.	.
N#CCSc1nnc(Cc2cccs2)n1C1CCCCC1	i	-4.7*	i	i	i	i	i	i	i
N#Cc1nc(COc2ccccc2)oc1N1CCCC1	i	i	i	i	i	.	.	.	.

Source: PubChem
